Assay results: ChEMBL document CHEMBL3870351, “Synthesis of 2-methyl-1,4-naphthoquinones with higher gamma-glutamyl carboxylase activity than MK-4 both in vitro and in vivo” (Bioorg Med Chem Lett, 2017)
Calls of active or inactive are those of the source. The rule behind the calls is not given here.

Legend:
[1] = Cytotoxicity against human MG63 cells assessed as decrease in cell viability up to 500 nM by MTT assay; assay type: toxicity, cell-based; settings: mg-63
In short: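 MG63 cells; cell viability measured with compounds at concentrations up to 500 nM.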

[2] = target: T1, Vitamin K-dependent gamma-carboxylase (Homo sapiens) (UniProt P38435); experiment: Activation of gamma-glutamyl carboxylase in human MG63 cells assessed as increase in carboxylated osteocalcin level at 50 nM after 72 hrs by enzyme immuno assay; assay type: cell-based; settings: MG-63
T1 sequence (whole entry): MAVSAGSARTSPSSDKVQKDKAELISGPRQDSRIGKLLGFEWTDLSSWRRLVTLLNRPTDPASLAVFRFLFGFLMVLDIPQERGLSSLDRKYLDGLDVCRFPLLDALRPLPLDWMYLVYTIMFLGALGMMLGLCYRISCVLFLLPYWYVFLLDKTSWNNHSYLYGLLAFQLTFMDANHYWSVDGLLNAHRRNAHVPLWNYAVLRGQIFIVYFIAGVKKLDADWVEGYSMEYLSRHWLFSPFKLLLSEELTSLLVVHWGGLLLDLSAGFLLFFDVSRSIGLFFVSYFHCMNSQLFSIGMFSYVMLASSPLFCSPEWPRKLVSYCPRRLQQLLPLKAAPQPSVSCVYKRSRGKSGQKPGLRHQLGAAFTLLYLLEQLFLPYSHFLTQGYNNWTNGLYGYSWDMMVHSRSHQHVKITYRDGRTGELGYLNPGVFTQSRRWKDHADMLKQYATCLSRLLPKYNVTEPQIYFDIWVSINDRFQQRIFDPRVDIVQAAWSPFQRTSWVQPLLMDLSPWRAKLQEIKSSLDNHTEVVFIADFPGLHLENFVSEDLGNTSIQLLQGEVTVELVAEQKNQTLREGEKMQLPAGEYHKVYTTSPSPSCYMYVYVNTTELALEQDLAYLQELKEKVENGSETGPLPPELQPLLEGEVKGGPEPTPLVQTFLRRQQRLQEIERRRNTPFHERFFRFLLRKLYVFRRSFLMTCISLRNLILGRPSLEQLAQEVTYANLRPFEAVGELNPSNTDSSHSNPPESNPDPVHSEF
In short: (§1)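 Human osteosarcoma MG63 cells; uncarboxylated (ucOC) and carboxylated (cOC) osteocalcin measured in culture media/supernatants; untreated controls received no vitamin K or analogue; run in triplicate.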

[3] = target: T1, Vitamin K-dependent gamma-carboxylase (Homo sapiens); experiment: Activation of gamma-glutamyl carboxylase in human MG63 cells assessed as reduction in un-carboxylated osteocalcin level at 50 nM after 72 hrs by enzyme immuno assay; assay type: cell-based; settings: MG-63; in short: as §1
Rattus norvegicus [4] = organism: Rattus norvegicus; experiment: Restoration of prothrombin activity in vitamin-K deficient diet fed Wistar-Kyoto rat assessed as plasma prothrombin level at 5 ug/g of food for 2 days by one-stage PT-based clotting assay (reference value: 60%); assay type: functional
Rattus norvegicus [5] = organism: Rattus norvegicus; experiment: Restoration of prothrombin activity in vitamin-K deficient diet fed Wistar-Kyoto rat assessed as plasma prothrombin level at 5 ug/g of food for 5 days by one-stage PT-based clotting assay (reference value: 60%); assay type: functional
Rattus norvegicus [6] = organism: Rattus norvegicus; experiment: Toxicity in vitamin-K deficient diet fed Wistar-Kyoto rat assessed as change in body weight at 0.5 ug/g of food for 5 days; assay type: organism-based; settings: in vivo, po, 120 h
Rattus norvegicus [7] = organism: Rattus norvegicus; experiment: Toxicity in vitamin-K deficient diet fed Wistar-Kyoto rat assessed as change in body weight at 5 ug/g of food for 2 to 5 days; assay type: organism-based; settings: in vivo, po

Row | Compound | Activity [2] | Activity [3] | Activity [1] | other results
1 | CC1=CC(=O)c2ccccc2C1=O [MENADIONE] | – | – | Non-Toxic | –
2 | CC1=C(CC(=O)O)C(=O)c2ccccc2C1=O | Active | Active | Non-Toxic | –
3 | COc1c(C)c(Br)c(OC)c2ccccc12 | – | – | Non-Toxic | –
4 | CC1=C(Br)C(=O)c2ccccc2C1=O | – | – | Non-Toxic | –
5 | CC(C)=CCC/C(C)=C/CC/C(C)=C/CC/C(C)=C/CC1=C(C)C(=O)c2ccccc2C1=O | Active | Active | – | –
6 | CCOC(=O)Cc1c(C)c(OC)c2ccccc2c1OC | – | – | Non-Toxic | –
7 | COc1c(C)c(CC(=O)O)c(OC)c2ccccc12 | Active | Active | Non-Toxic | –

Second part, led by results:

Row | Activity [2] | Activity [3] | Compound | Activity [1] | other results
8 | Active | Active | CCCCCCCCCCCCCCCCNC(=O)CC1=C(C)C(=O)c2ccccc2C1=O | Non-Toxic | –
9 | – | Active | CCCCCCCCCCCCCCCCCNC(=O)CC1=C(C)C(=O)c2ccccc2C1=O | Non-Toxic | –
10 | Active | Active | CCOC(=O)CC1=C(C)C(=O)c2ccccc2C1=O | Non-Toxic | –
11 | Active | Active | CCCCCCCCCCCCCCNC(=O)CC1=C(C)C(=O)c2ccccc2C1=O | Non-Toxic | Activity (Rattus norvegicus [4]): 107%; Activity (Rattus norvegicus [5]): 106%; Activity (Rattus norvegicus [6]): Non-Toxic; Activity (Rattus norvegicus [7]): Non-Toxic
12 | – | Active | CCCCCCCCCCCCCCCCCCNC(=O)CC1=C(C)C(=O)c2ccccc2C1=O | Non-Toxic | –
